Molecules are shown by their SMILES. Values after ≈ are worked out from the molar mass of the structure shown.

A short description of data set [1]: In vitro drug-release assay by dialysis. The format is physicochemical. The following applies: 37°C, PBS pH 7.4, 48 hours, n=3. The procedure, abridged:
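Dialysis in 2,000 Da MWCO bag against PBS pH 7.4, stirred 48 h at 37±0.5°C. Medium sampled at time points and replaced. Total drug found by methanol disruption of liposomes. Quantified by HPLC: C18 column, methanol/0.025 M KH2PO4 (11:89, pH 3 with H3PO4), 1.0 mL/min, UV 210 nm; n=3.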

Data set [2] in a line: Biodistribution study in H22 tumor-bearing mice. The format is in vivo. Particulars: n=6; for AUC0–8 / Cmax / t½: 2 mg/kg intravenous. The procedure, abridged:
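Subcutaneous H22 model: ascites cells from donor mice diluted in saline to 1×10^7/mL and injected into right hind limb (~0.1 mL/10 g). At ~300 mm3 tumor, mice randomized; single tail-vein 2 mg/kg; killed at 1, 2, 4, 8 h (n=6). Tumor and organs rinsed, weighed, homogenized 1:4 w/v in saline. HCl/IS/acetone extraction; FDA-validated LC-MS/MS. Noncompartmental AUC0–8, Cmax; Te = AUC target/(target+untargeted)×100.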

Another data set concerns H22 tumor-bearing mice. In words: In vivo antineoplastic activity in H22 tumor-bearing mice. Particulars: 2 mg/kg per day, days 1–9, measured on day 10, n=10. In short, it runs like this:
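H22 cells in saline (1×10^7/mL) injected subcutaneously in right hind limb on day 0. Mice randomized to PBS control or treatment, 2 mg/kg tail vein daily on days 1–9 (n=10). Tumor volume by caliper and body weight daily. Killed day 10 and tumors excised and weighed. IRw = (1 − Wdrug/Wcontrol)×100.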

The next data set concerns H22 cells. In words: In vitro cytotoxicity, MTT assay. The format is cell-based, murine. Particulars: n=3. The procedure, abridged: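 Log-phase H22 cells seeded at 10^4/well, grown 24 h, medium renewed. Treated at 0.8, 4, 20, 100, 500 μg/mL for 24 or 48 h; blank liposomes at matched concentrations. MTT (5 mg/mL stock in PBS) added for 4 h, formazan dissolved in DMSO, A490 read. Inhibition rate = (1 − A490 treated/A490 untreated)×100.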

As for `O=C(O)[C@@H]1[C@H](C(=O)O)[C@H]2CC[C@@H]1O2` [DM-NCTD, diacid metabolite of norcantharidin], in data set [1], the “In vitro release of DM-NCTD” value was “quickly and completely released”. In addition, the “Time at which the highest concentrations were achieved in tissues and tumors” value in data set [2] (2 mg/kg tail vein) was 2 h. For the same compound, the “AUC0–8” value in data set [2] (heart) is on record as 116.98±10.63 ng⋅h/mL; in data set [2] (kidney), 1,283.72±66.1 ng⋅h/mL; in data set [2] (liver), 1,481.15±51.3 ng⋅h/mL; in data set [2] (lung), 266.17±13.55 ng⋅h/mL; in data set [2] (spleen) it was 740.09±25.16 ng⋅h/mL; in data set [2] (tumor), 223.18±17.56 ng⋅h/mL. Further, the Cmax (in general, the maximum level reached in the sampled fluid or tissue) turned out to be 24.08 ± 2.39 ng/mL in data set [2] (heart); 427.14 ± 20.81 ng/mL in data set [2] (kidney); 330.15 ± 13.96 ng/mL in data set [2] (liver); 73.43 ± 6.17 ng/mL in data set [2] (lung); 340.11 ± 17.74 ng/mL in data set [2] (spleen); 54.57 ± 9.21 ng/mL in data set [2] (tumor). Further, the t½ (usually the time needed for the level to fall by half in the phase considered) in data set [2] (heart) stood at 110 ± 15 min; in data set [2] (kidney) it was 56.4 ± 16.8 min; in data set [2] (liver), 56.4 ± 13.2 min; in data set [2] (lung), 90.6 ± 19.2 min; in data set [2] (spleen), 53.4 ± 1.2 min; in data set [2] (tumor), 61.2 ± 8.4 min. Further, in the data set with H22 tumor-bearing mice, the Tumor weight came out at 1.02 ± 0.3 g. The “IRw (inhibition rate on tumor weight)” value in the data set on H22 tumor-bearing mice (vs PBS control) was determined as 30.14%. Besides, the “IC50 on H22 cell lines” value with H22 cells (24 hours) came to 39.6 ± 1.20 µg/mL (≈ 213 µM); with H22 cells (48 hours), 30.0 ± 1.73 µg/mL (≈ 161 µM).

These data come from PMC4831591 (International Journal of Nanomedicine, 2016).
